Data published in ChEMBL document CHEMBL1799973, “Design, synthesis, and cytotoxic evaluation of acyl derivatives of 3-aminonaphtho[2,3-b]thiophene-4,9-dione, a quinone-based system” (J Med Chem, 2011).
The source made the active and inactive calls. The calls are words filed in the database; no cut-off is given here.

Legend:
[1] = Antitumor activity against human MDA231 cells after 24 to 48 hrs by MTT assay; assay type: functional, cell-based; conditions: MDA-MB-231
How it was run: (§1)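 MTT read-out. Cells grown at 37 °C in DMEM with 10 mM glucose, 10% fetal calf serum, penicillin/streptomycin and 2 mmol/L glutamine. Seeded at 10^5 cells per well and left 24 h to attach, then compound added over a range of concentrations and cells grown 24 or 48 h. MTT at 1 mg/mL for 2 h at 37 °C in the dark, formazan dissolved in DMSO, OD read at 550 nm. Values are % of vehicle control (0.5% DMSO); IC50 by linear and polynomial regression; triplicate.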

SW-620 = assay: Antitumor activity against human SW620 cells after 24 to 48 hrs by MTT assay; assay type: functional, cell-based; how it was run: as §1
U-937 = assay: Antitumor activity against human U937 cells after 24 to 48 hrs by MTT assay; assay type: functional, cell-based; how it was run: as §1
Caco-2 [2] = assay: Induction of cyclin A expression in human Caco2 cells at 1 uM after 48 hrs by Western blot analysis; assay type: functional
How it was run: (§2)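 Caco-2 cells treated for 48 h (1 or 5 μM for Hsp27; 1 μM for cyclin A). Lysed in ice-cold 50 mM Tris, 150 mM NaCl, 10 mM EDTA, 1% Triton with protease inhibitors. Equal protein run on 8–12% SDS-PAGE and transferred to nitrocellulose. Primary antibody overnight in TBS/Tween/1% milk, then HRP secondary; bands detected by ECL.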

Caco-2 [3] = assay: Cell cycle arrest in human Caco2 cells assessed as accumulation at S phase at 1 uM after 48 hrs by propidium iodide staining based flow cytometric analysis (reference value: 36%); assay type: functional
Nucleic Acid [4] = assay: Binding affinity to poly(dG-dC).poly(dG-dC) DNA assessed as compound/DNA complex formation at 1 mM by STD NMR spectrophotometric analysis; assay type: nucleic-acid assay
How it was run: (§3)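 Ligand at 1.0 mM with poly(dG-dC)·poly(dG-dC) at 50 μM (as phosphate groups), a 20:1 ligand excess, in H2O/D2O 9:1 with 100 mM phosphate-buffered saline, pH 7.1. Water suppressed by DPFGSE. STD effects taken relative to a reference spectrum with off-resonance saturation at δ −16 ppm, 2 s saturation, typically 512 scans. WaterLOGSY spectra recorded with and without DNA.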

Caco-2 [5] = assay: Cell cycle arrest in human Caco2 cells assessed as accumulation at G2/M phase at 1 uM after 48 hrs by propidium iodide staining based flow cytometric analysis (reference value: 21%); assay type: functional
Homo sapiens [6] = species: Homo sapiens; assay: Inhibition of human topoisomerase 2-mediated relaxation of supercoiled pBR322 DNA relaxation at 5 uM after 6 mins by agarose gel electrophoresis
How it was run: (§4)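 Compound at 5 or 10 μM. Run 6 min at 37 °C and stopped with EDTA/SDS/glycerol dye. Products run on 1% agarose in 0.5× TBE at 4 V/cm for 1 h, stained with ethidium bromide, bands quantified.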

Homo sapiens [7] = species: Homo sapiens; assay: Inhibition of human topoisomerase 2-mediated relaxation of supercoiled pBR322 DNA relaxation at 10 uM after 6 mins by agarose gel electrophoresis; how it was run: as §4
Nucleic Acid [8] = assay: Binding affinity to poly(dG-dC).poly(dG-dC) DNA assessed as compound/DNA complex formation at 1 mM by WaterLOGSY NMR spectrophotometric analysis; assay type: nucleic-acid assay; how it was run: as §3
Caco-2 [9] = assay: Cell cycle arrest in human Caco2 cells assessed as accumulation at G1 phase at 1 uM after 48 hrs by propidium iodide staining based flow cytometric analysis (reference value: 42%); assay type: functional
Caco-2 [10] = assay: Antitumor activity against human undifferentiated Caco2 cells after 24 to 48 hrs by MTT assay; assay type: functional, cell-based; how it was run: as §1
SF-295 = assay: Antitumor activity against human SF295 cells after 24 to 48 hrs by MTT assay; assay type: functional, cell-based; how it was run: as §1
SNB-19 = assay: Antitumor activity against human SNB19 cells after 24 to 48 hrs by MTT assay; assay type: functional, cell-based; how it was run: as §1
Caco-2 [11] = assay: Antitumor activity against human differentiated Caco2 cells after 24 to 48 hrs by MTT assay; assay type: cell-based; how it was run: as §1
COLO 205 = assay: Antitumor activity against human COLO205 cells after 24 to 48 hrs by MTT assay; assay type: functional, cell-based; how it was run: as §1
MDA-MB-435 = assay: Antitumor activity against human MDA-MB-435 cells after 24 to 48 hrs by MTT assay; assay type: functional, cell-based
How it was run: (§5)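 MTT read-out. Cells grown at 37 °C in DMEM with 10 mM glucose, 10% fetal calf serum, penicillin/streptomycin and 2 mmol/L glutamine. Seeded at 10^5 cells per well and left 24 h to attach, then compound added over a range of concentrations and cells grown 24 or 48 h. MTT at 1 mg/mL for 2 h at 37 °C in the dark, formazan dissolved in DMSO, OD read at 550 nm.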

[12] = Antitumor activity against human IGROV cells after 24 to 48 hrs by MTT assay; assay type: functional, cell-based; how it was run: as §5
SK-MEL-28 = assay: Antitumor activity against human SK-MEL-28 cells after 24 to 48 hrs by MTT assay; assay type: functional, cell-based; how it was run: as §1
HT-29 = assay: Antitumor activity against human HT-29 cells after 24 to 48 hrs by MTT assay; assay type: functional, cell-based; how it was run: as §1
Caco-2 [13] = assay: Selectivity index, ratio IC50 for undifferentiated human Caco2 cells to IC50 for differentiated human Caco2 cells; assay type: functional
How it was run: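 Ratio of MTT IC50 in undifferentiated to differentiated Caco-2 cells. MTT conditions: 24 or 48 h exposure, formazan dissolved in DMSO, read at 550 nm, IC50 by regression, triplicate.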

Caco-2 [14] = assay: […] of cell differentiation in human Caco2 cells assessed as increase in ALP activity at 5 uM after 48 hrs; assay type: functional; design: scale not given: the % may be the effect or the level left
How it was run: (§6)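 Caco-2 cells cultured 48 h with 0, 1, 5 or 10 μM compound. Attached and floating cells washed and lysed in 0.25% sodium deoxycholate. ALP activity measured with a diagnostic ALP reagent and protein by Bradford microassay. Activity expressed as units per mg protein, as a differentiation marker.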

Homo sapiens [15] = species: Homo sapiens; assay: Inhibition of human topoisomerase 2-mediated relaxation of supercoiled pBR322 DNA relaxation after 6 mins by agarose gel electrophoresis
MCF7 [16] = assay: Cytotoxicity against human MCF7 cells; assay type: functional, cell-based; how it was run: as §1
[17] = Cardiotoxicity in rat H9c2 cells assessed as cell viability at 1 uM up to 120 hrs by MTT assay; assay type: toxicity, cell-based; conditions: read-out: Activity
How it was run: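 Rat H9C2 cardiomyoblasts, passages 4–10, grown at 37 °C in DMEM with FBS, glutamine and penicillin/streptomycin. Plated at 2000 cells/well in quadruplicate and given compound at 1 μM for the indicated times. MTT reagent added for 2 h in the incubator, then absorbance read at 570 nm. Data are mean ± SD.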

Nucleic Acid [18] = assay: Binding affinity to DNA assessed as binding mode index by measuring aromatic signals by DF-STD spectrophotometric analysis; assay type: nucleic-acid assay
How it was run: (§7)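 DF-STD NMR on poly(dG-dC)·poly(dG-dC) in H2O/D2O 9:1 with 100 mM phosphate-buffered saline, pH 7.1. Ligand 1.0 mM; DNA 50 μM as phosphate (20:1 ligand excess). Saturation is centred on the aromatic or low-field aliphatic region for 2 s, with a reference off-resonance at δ −16 ppm and 512 scans. The binding mode index is the relative response of ligand protons to base versus sugar/backbone saturation.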

Nucleic Acid [19] = assay: Binding affinity to DNA assessed as binding mode index by measuring aliphatic signals by DF-STD spectrophotometric analysis; assay type: nucleic-acid assay; how it was run: as §7
Caco-2 [20] = assay: Increase in Hsp27 protein expression in human Caco2 cells after 48 hrs by Western blot analysis; assay type: functional, cell-based; how it was run: as §2
MCF7 [21] = assay: Drug uptake in human MCF7 cells assessed as nuclear localization at 50 nM after 30 mins by confocal microscopic analysis; assay type: ADME, cell-based; conditions: mcf7, 0.5 h, 0.05 µM
How it was run: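 Imaging in MCF-7 cells by confocal microscopy with 50 nM labeled compound. Cells fixed in paraformaldehyde for 30 min at 4 °C, permeabilized with Triton X-100 for 30 min at 4 °C, and nuclei stained with Hoechst 33342. Images taken with a 63× oil objective.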

Caco-2 [22] = assay: […] of cell differentiation in human Caco2 cells assessed as increase in ALP activity at 1 uM after 48 hrs; assay type: functional; design: scale not given: the % may be the effect or the level left; how it was run: as §6

## O=C(CN1CCOCC1)Nc1csc2c1C(=O)c1ccccc1C2=O
[1]
  IC50: 7.1 µM
SW-620
  IC50: 10.8 µM
U-937
  IC50: 4.3 µM

## CN(C)CCNC(=O)Nc1csc2c1C(=O)c1ccccc1C2=O
[1]
  IC50: 8.7 µM
SW-620
  IC50: 5.9 µM
U-937
  IC50: 9.8 µM

## O=C(CCO)Nc1csc2c1C(=O)c1ccccc1C2=O
[1]
  IC50: 9.2 µM
SW-620
  IC50: 20.3 µM
U-937
  IC50: 15 µM

## O=C(CCS)Nc1csc2c1C(=O)c1ccccc1C2=O
[1]
  IC50: 15.2 µM
SW-620
  IC50: 20.7 µM
U-937
  IC50: 23.9 µM

## N[C@@H](Cc1ccccc1)C(=O)Nc1csc2c1C(=O)c1ccccc1C2=O.O=C(O)C(F)(F)F
[1]
  IC50: > 40 µM
SW-620
  IC50: 30.5 µM
Caco-2 [2]
  Activity: inactive
Caco-2 [3]
  Activity: 44%
Nucleic Acid [4]
  Activity: inactive
U-937
  IC50: > 40 µM
Caco-2 [5]
  Activity: 18%
Homo sapiens [6]
  inhibition: inactive
Homo sapiens [7]
  inhibition: inactive
Nucleic Acid [8]
  Activity: inactive
Caco-2 [9]
  Activity: 37%

## NCCCC[C@H](N)C(=O)Nc1csc2c1C(=O)c1ccccc1C2=O
[1]
  IC50: > 40 µM
SW-620
  IC50: > 40 µM
U-937
  IC50: 20 µM

## CN(C)CCNCC(=O)Nc1csc2c1C(=O)c1ccccc1C2=O
[1]
  IC50: 4.9 µM
SW-620
  IC50: 2.1 µM
U-937
  IC50: 4 µM

## NCCC(=O)Nc1csc2c1C(=O)c1ccccc1C2=O.O=C(O)C(F)(F)F
Caco-2 [10]
  IC50: 2.6 µM
[1]
  IC50: 3.7 µM
SW-620
  IC50: 0.8 µM
SF-295
  IC50: 2.8 µM
SNB-19
  IC50: 1.6 µM
Caco-2 [11]
  IC50: 6.1 µM
COLO 205
  IC50: 0.4 µM
U-937
  IC50: 1.7 µM
MDA-MB-435
  IC50: 0.4 µM
[12]
  IC50: 1.2 µM
SK-MEL-28
  IC50: 1.5 µM
HT-29
  IC50: 0.6 µM
Caco-2 [13]
  Ratio IC50: 0.43

## O=C(CCN1CCOCC1)Nc1csc2c1C(=O)c1ccccc1C2=O
[1]
  IC50: 10.1 µM
SW-620
  IC50: 20.1 µM
U-937
  IC50: 7.2 µM

## CCCNC(=O)Nc1csc2c1C(=O)c1ccccc1C2=O
[1]
  IC50: 9.5 µM
SW-620
  IC50: 6.5 µM
U-937
  IC50: 10.1 µM

## NCC(=O)Nc1csc2c1C(=O)c1ccccc1C2=O
[1]
  IC50: 6.2 µM
SW-620
  IC50: 2.3 µM
U-937
  IC50: 7 µM

## C[C@H](N)C(=O)Nc1csc2c1C(=O)c1ccccc1C2=O
[1]
  IC50: > 40 µM
SW-620
  IC50: 12.4 µM
U-937
  IC50: 9.1 µM

## CN(C)CCNCCC(=O)Nc1csc2c1C(=O)c1ccccc1C2=O.Cl.Cl
Caco-2 [14]
  Activity: >180%
Homo sapiens [15]
  inhibition: Dose-dependent effect
Caco-2 [10]
  IC50: 0.8 µM
[1]
  IC50: 2 µM
SW-620
  IC50: 0.6 µM
SF-295
  IC50: 0.6 µM
Caco-2 [2]
  Activity: 43%
SNB-19
  IC50: 0.9 µM
MCF7 [16]
  IC50: 0.6 µM
[17]
  viability at 120 h, 1 µM: 76%
Caco-2 [3]
  Activity: 53%
Nucleic Acid [18]
  Activity: 1.01
Caco-2 [11]
  IC50: 3.8 µM
Nucleic Acid [4]
  Activity: Active
Nucleic Acid [19]
  Activity: 0.9
COLO 205
  IC50: 1.1 µM
U-937
  IC50: 1.3 µM
MDA-MB-435
  IC50: 0.5 µM
Caco-2 [20]
  Activity: Dose-dependent effect
Caco-2 [5]
  Activity: 26%
MCF7 [21]
  Drug uptake: Active
[12]
  IC50: 2 µM
Caco-2 [22]
  Activity: 35%
Nucleic Acid [8]
  Activity: Active
SK-MEL-28
  IC50: 0.3 µM
HT-29
  IC50: 0.5 µM
Caco-2 [9]
  Activity: 20%
Caco-2 [13]
  Ratio IC50: 0.21

## O=C1c2ccccc2C(=O)c2c(NC(=O)[C@@H]3CCCN3)csc21
[1]
  IC50: 6.7 µM
SW-620
  IC50: 5.4 µM
U-937
  IC50: 0.9 µM

## CCN(CC)CC(=O)Nc1csc2c1C(=O)c1ccccc1C2=O
[1]
  IC50: 8.5 µM
SW-620
  IC50: 4 µM
U-937
  IC50: 5.1 µM

## O=C(CO)Nc1csc2c1C(=O)c1ccccc1C2=O
[1]
  IC50: 10.1 µM
SW-620
  IC50: 18.5 µM
U-937
  IC50: 15.1 µM

## O=C(CS)Nc1csc2c1C(=O)c1ccccc1C2=O
[1]
  IC50: 13.6 µM
SW-620
  IC50: 20.9 µM
U-937
  IC50: 30.1 µM

## Nc1csc2c1C(=O)c1ccccc1C2=O
[1]
  IC50: 11.3 µM
SW-620
  IC50: 4 µM
MCF7 [16]
  IC50: 3.2 µM
U-937
  IC50: 10.1 µM
